From ChEMBL document CHEMBL1133116, “Synthesis and evaluation of 17-aliphatic heterocycle-substituted steroidal inhibitors of 17alpha-hydroxylase/C17-20-lyase (P450 17)” (J Med Chem, 2000)

Assays:
[1] = molecular target: T1, Steroid 17-alpha-hydroxylase/17,20 lyase (Homo sapiens, UniProt P05093); assay: Binding affinity for Cytochrome P450 17 from human testicular microsomes
T1 sequence (P05093 whole entry): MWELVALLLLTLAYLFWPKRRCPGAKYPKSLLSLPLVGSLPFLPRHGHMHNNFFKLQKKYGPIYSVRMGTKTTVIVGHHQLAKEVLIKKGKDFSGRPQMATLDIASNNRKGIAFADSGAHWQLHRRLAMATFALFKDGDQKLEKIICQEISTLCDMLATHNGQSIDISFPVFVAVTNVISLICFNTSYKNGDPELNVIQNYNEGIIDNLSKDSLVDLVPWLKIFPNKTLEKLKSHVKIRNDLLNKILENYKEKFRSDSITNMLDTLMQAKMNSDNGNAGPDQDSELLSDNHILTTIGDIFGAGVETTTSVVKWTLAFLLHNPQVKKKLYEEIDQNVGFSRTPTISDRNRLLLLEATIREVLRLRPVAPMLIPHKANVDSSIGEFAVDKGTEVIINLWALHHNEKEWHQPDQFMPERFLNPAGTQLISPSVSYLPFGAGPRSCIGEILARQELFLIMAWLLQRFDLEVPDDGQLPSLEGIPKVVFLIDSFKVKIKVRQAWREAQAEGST
Procedure, shortened: (§1)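 Ki was determined by the method of Lee and Wilson in the testicular microsome P450 17 assay. Inhibitor was used between its IC40 and IC70 values, with progesterone at 1.25–20 µM and 15 min incubation. All other parameters matched the regular assay. Kinetics were analysed by Lineweaver-Burk plot.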

[2] = molecular target: T2, Steroid 17-alpha-hydroxylase/17,20 lyase (Rattus norvegicus, UniProt P11715); assay: Tested for inhibitory activity against Cytochrome P450 17 from rat testicular microsomes
T2 sequence (P11715 whole entry): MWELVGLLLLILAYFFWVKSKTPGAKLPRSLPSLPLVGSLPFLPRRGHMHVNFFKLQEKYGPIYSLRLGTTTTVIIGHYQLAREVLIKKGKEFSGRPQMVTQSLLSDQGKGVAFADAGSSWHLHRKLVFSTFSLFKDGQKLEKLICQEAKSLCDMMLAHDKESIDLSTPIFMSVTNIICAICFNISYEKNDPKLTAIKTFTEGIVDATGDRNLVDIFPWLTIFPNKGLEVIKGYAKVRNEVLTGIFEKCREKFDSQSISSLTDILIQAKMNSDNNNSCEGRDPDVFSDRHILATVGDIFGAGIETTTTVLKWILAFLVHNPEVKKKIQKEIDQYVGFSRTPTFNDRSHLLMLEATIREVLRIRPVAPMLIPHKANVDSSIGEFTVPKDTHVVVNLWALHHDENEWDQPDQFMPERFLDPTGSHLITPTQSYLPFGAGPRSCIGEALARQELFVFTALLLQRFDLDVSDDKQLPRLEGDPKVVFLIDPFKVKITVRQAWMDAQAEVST
Procedure, shortened: (§2)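 Rat testicular microsomes incubated with progesterone substrate at 25 µM. Products were quantified by reverse-phase HPLC with UV detection. IC50 is the inhibitor concentration giving 50% inhibition, as the mean of at least two experiments, with deviations within 5%.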

[3] = molecular target: T2, Steroid 17-alpha-hydroxylase/17,20 lyase; assay: Binding affinity for Cytochrome P450 17 from rat testicular microsomes; procedure, shortened: as §1
[4] = molecular target: T1, Steroid 17-alpha-hydroxylase/17,20 lyase; assay: Tested for inhibitory activity against Cytochrome P450 17 from human testicular microsomes
Aromatase = molecular target: T3, Aromatase (Homo sapiens, UniProt P11511); assay: Inhibition of Cytochrome P450 19A1
T3 sequence (P11511 whole entry): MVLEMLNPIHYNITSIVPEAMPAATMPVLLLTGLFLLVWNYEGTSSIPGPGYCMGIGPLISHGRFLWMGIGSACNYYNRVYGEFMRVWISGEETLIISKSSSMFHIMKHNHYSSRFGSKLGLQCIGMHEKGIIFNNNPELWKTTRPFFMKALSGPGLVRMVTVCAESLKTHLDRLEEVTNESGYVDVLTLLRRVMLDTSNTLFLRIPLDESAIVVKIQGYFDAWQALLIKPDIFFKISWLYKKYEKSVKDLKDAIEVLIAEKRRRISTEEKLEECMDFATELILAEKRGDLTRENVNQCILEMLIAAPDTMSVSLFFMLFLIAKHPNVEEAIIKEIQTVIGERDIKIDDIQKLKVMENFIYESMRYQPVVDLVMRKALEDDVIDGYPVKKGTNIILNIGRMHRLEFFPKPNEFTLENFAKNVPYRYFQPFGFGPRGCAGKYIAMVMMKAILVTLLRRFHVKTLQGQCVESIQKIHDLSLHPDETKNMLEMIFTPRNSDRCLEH

Thromboxane-A synthase = molecular target: T4, Thromboxane-A synthase (Homo sapiens, UniProt P24557); assay: Inhibition of thromboxane synthase P450 TXA2
T4 sequence (P24557 whole entry): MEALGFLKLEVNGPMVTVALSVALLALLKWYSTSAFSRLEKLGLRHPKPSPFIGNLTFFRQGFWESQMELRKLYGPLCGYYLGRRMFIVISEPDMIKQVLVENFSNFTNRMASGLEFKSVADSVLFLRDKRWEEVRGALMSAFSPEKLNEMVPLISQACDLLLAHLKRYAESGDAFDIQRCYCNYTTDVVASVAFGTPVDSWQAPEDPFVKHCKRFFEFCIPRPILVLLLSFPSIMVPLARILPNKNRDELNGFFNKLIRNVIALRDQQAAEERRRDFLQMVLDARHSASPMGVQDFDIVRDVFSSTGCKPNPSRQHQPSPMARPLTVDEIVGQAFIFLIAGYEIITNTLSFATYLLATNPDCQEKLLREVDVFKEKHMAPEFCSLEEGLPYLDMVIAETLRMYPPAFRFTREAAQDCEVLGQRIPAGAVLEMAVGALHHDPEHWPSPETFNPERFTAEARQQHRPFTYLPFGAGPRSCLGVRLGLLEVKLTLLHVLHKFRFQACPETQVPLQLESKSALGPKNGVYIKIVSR

[5] = molecular target: T5, Cholesterol side-chain cleavage enzyme, mitochondrial (Bos taurus, UniProt P00189); assay: Inhibition of P450 scc
T5 sequence (P00189 whole entry): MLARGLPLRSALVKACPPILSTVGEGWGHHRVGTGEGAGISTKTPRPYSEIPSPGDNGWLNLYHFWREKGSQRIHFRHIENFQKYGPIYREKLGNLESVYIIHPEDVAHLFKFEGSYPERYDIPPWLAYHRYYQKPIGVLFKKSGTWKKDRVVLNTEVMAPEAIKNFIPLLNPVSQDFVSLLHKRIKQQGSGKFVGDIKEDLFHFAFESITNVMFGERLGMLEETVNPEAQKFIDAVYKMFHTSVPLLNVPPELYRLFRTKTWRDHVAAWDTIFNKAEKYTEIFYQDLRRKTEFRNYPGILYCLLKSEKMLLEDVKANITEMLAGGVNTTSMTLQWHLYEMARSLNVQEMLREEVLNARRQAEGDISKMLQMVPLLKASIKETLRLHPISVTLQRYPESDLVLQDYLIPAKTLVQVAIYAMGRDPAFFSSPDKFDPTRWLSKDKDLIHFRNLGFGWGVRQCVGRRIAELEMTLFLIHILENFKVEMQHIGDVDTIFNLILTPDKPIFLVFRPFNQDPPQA

Rattus norvegicus = species on record: Rattus norvegicus; assay: Percent reduction in plasma testosterone after 2 hr; format: functional
Procedure, shortened: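 Adult male Sprague-Dawley rats, 7–8 per group, received a single intraperitoneal dose of 0.019 mmol/kg in olive oil/benzyl alcohol (95:5). Blood was taken by cardiac puncture under diethyl ether anesthesia at 2 h. Plasma testosterone was measured by RIA with [125I]testosterone, in ng/mL.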

[6] = molecular target: T6, 3-oxo-5-alpha-steroid 4-dehydrogenase 2 (Homo sapiens, UniProt P31213); assay: Inhibition of steroid 5-alpha-reductase type II isozyme
T6 sequence (P31213 whole entry): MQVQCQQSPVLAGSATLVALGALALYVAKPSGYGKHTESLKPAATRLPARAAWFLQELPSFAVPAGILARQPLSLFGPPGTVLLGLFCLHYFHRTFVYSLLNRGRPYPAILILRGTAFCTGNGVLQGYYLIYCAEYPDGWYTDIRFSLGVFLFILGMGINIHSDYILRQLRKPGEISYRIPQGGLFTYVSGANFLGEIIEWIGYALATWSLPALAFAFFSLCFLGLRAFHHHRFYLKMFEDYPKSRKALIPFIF
Procedure, shortened: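 The enzyme source for the type II isozyme was prostate homogenate from patients with benign prostatic hyperplasia (BPH).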

[7] = molecular target: T7, 3-oxo-5-alpha-steroid 4-dehydrogenase 1 (Homo sapiens, UniProt P18405); assay: Inhibition of steroid 5-alpha-reductase type I isozyme
T7 sequence (P18405 whole entry): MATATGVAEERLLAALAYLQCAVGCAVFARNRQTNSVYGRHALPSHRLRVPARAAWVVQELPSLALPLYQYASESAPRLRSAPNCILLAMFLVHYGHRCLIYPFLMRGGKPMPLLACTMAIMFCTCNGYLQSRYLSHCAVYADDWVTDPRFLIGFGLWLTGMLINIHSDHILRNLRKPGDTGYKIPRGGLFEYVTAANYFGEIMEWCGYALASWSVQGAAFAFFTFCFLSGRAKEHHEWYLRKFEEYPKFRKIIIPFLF
Procedure, shortened: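 The enzyme source for the type I isozyme was the DU 145 cell line.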

[8] = molecular target: T2, Steroid 17-alpha-hydroxylase/17,20 lyase; assay: Inhibition of Cytochrome P450 17 from rat testicular microsomes; procedure, shortened: as §2
[9] = molecular target: T1, Steroid 17-alpha-hydroxylase/17,20 lyase; assay: Inhibition of cytochrome P450 17A1 from human testicular microsomes; n.i. means No inhibition
Procedure, shortened: as §2, with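 “Human” for “Rat”, “The products, 16α- and 17α-hydroxyprogesterone,” for “Products”, “5%. "No inhibition" refers to 2.5 µM.” for “5%.”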

| SMILES | IC50 [2] [µM] | IC50 [4] [µM] | other results |
| --- | --- | --- | --- |
| CC12CCC(O)CC1=CCC1C2CCC2(C)C(CC3CN3)CCC12 (stereo not drawn) | 0.53 | 0.4 | Ki [1]: 0.006 µM; Ki [3]: 0.009 µM; IC50 (Aromatase): 7.1 µM; IC50 (Thromboxane-A synthase): 35 µM; IC50 [5]: 1 µM; Reduction (Rattus norvegicus): 84% |
| C[C@]12CC[C@H](O)CC1=CC[C@@H]1[C@@H]2CC[C@@]2(C)[C@H]1CC[C@]2(O)[C@@H]1CN1 | 32 | > 2.5 | – |
| CC1(C2CCC3C4CC=C5CC(O)CCC5(C)C4CCC32C)N=N1 (stereo not drawn) | > 125 | > 2.5 | – |
| C[C@]12CC[C@H]3[C@@H](CC=C4C[C@@H](O)CC[C@@]43C)C1=CC[C@@H]2[C@H]1CN1 | 0.43 | 0.29 | Ki [1]: 0.003 µM; Ki [3]: 0.007 µM |
| CC1(C2CCC3C4CC=C5CC(O)CCC5(C)C4CCC32C)NN1 (stereo not drawn) | 16 | > 25 | – |
| C[C@]12CC[C@H]3[C@@H](CC=C4CC(O)CC[C@@]43C)[C@@H]1CC[C@@H]2C1CS1 (stereo partly drawn) | > 2.5 | – | – |
| C[C@]12CC[C@H]3[C@@H](CC=C4CC(O)CC[C@@]43C)[C@@H]1CC[C@@H]2[C@@H]1CN1 (single isomer, unassigned) | 34 | 1.52 | – |
| C[C@]12CC[C@H]3[C@@H](CC=C4CC(=O)CC[C@@]43C)[C@@H]1CC[C@@H]2C1CO1 (stereo partly drawn) | > 25 | – | – |
| CC12CCC(=O)CC1=CCC1C2CCC2(C)C(CC3CN3)CCC12 (stereo not drawn) | 1.32 | 1.8 | IC50 [6]: 9 µM; IC50 [7]: 1.6 µM |
| CC12CCC(O)CC1=CCC1C2CCC2(C)C(C3CCN3)CCC12 (stereo not drawn) | – | – | IC50 [8]: > 125 µM; IC50 [9]: Not Active |
